Assays:
bombesin receptor (BB2) = bombesin receptor (BB2) (Homo sapiens, UniProt P30550); type: binding; settings: read-out: Ki, displacement of [125I][Tyr4]bombesin; PC3 cells
FPR1 [1] = biological target: T1, FPR1 (Homo sapiens, UniProt P21462); assay: Ca2+ mobilization in FPR1-HL-60 cells; type: cell-based; settings: percentage of the response induced by 5 nM fMLF
T1 sequence (P21462 1-350): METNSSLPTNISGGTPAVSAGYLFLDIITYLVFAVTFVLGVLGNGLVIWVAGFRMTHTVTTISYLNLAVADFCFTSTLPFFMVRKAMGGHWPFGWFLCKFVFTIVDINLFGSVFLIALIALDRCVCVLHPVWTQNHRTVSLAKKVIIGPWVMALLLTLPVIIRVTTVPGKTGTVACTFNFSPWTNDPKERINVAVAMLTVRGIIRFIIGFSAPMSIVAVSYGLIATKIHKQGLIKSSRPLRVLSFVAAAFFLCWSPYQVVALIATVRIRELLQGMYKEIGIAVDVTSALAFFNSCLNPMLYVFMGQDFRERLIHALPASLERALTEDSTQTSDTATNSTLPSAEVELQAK

FPR2 [2] = biological target: T2, FPR2 (Homo sapiens, UniProt P25090); assay: PathHunter β-arrestin recruitment, FPR2-CHO-K1 cells; type: cell-based; settings: read-out: β-arrestin recruitment EC50
T2 sequence (P25090 1-351): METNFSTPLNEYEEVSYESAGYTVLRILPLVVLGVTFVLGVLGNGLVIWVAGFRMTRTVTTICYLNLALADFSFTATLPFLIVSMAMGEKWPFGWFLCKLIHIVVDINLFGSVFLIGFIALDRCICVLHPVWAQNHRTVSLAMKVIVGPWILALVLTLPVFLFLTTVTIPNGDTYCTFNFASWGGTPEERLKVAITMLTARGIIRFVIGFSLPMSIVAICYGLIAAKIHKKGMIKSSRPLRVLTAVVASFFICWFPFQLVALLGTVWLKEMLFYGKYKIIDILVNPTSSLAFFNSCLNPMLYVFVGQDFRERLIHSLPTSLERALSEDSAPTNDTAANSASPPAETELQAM
Outline: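 The assay used the PathHunter enzyme-fragment complementation format in FPR2-transfected CHO-K1 cells. Thawed cells were plated at 5000/well in the kit medium and held 48 h at 37 °C with 5% CO2. Test compound was serially diluted at constant DMSO and added for 90 min at 37 °C, then detection reagent for 60 min at room temperature. Chemiluminescence was read.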

FPR1 [3] = biological target: T1, FPR1; assay: PathHunter β-arrestin recruitment, FPR1-CHO-K1 cells; type: cell-based; settings: read-out: β-arrestin recruitment EC50
human neutrophils = assay: Neutrophil chemotaxis assay; type: cell-based; settings: read-out: Neutrophils Chemotaxis EC50, N.A. = non-active
FPR2 [4] = biological target: T2, FPR2; assay: Ca2+ mobilization in FPR2-HL-60 cells; type: cell-based; settings: percentage of the response induced by 5 nM WKYMVM

Chain of bombesin receptor (BB2) (P30550 whole entry): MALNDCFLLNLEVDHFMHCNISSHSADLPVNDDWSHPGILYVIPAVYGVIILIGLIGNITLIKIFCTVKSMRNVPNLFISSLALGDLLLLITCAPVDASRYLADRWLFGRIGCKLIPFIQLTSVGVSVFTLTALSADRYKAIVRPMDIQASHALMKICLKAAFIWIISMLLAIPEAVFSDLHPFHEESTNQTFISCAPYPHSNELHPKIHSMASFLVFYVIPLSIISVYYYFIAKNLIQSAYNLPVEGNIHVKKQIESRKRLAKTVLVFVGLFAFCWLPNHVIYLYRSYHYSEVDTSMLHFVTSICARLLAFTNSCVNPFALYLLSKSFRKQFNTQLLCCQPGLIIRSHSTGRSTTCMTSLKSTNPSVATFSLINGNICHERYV

| Structure (SMILES) | Ki (bombesin receptor (BB2)) [µM] | Ca2+ Mobilization in HL-60 cells FPR1 Efficacy (FPR1 [1]) [%] | EC50 (FPR2 [2]) [µM] | EC50 (FPR1 [3]) [µM] | EC50 (human neutrophils) [µM] | Ca2+ Mobilization in HL-60 cells FPR2 Efficacy (FPR2 [4]) [%] |
| --- | --- | --- | --- | --- | --- | --- |
| COc1ccc(C2(CNC(=O)[C@](C)(Cc3c[nH]c4ccccc34)NC(=O)Nc3ccc([N+](=O)[O-])cc3)CCCCC2)nc1 [PD176252] | 0.066 | 100 | 8.8 ± 2 | 3.8 ± 1.1 | 0.81 ± 0.22 | 90 |
| C[C@@](Cc1c[nH]c2ccccc12)(NC(=O)Nc1ccc([N+](=O)[O-])cc1)C(=O)NCC1(c2ccccn2)CCCCC1 [PD168368] | – | – | 11.1 ± 2.8 | – | 0.7 ± 0.15 | 75 |

Source: PMC3553303 (Biochemical pharmacology, 2012)
